Reference: ChEMBL document CHEMBL3853295, “Design and synthesis of novel pyrazolo[1,5-a]pyrimidine derivatives bearing nitrogen mustard moiety and evaluation of their antitumor activity in vitro and in vivo” (Eur J Med Chem, 2016)

Experiments:
[1] = Cytotoxicity against human SH-SY5Y cells after 72 hrs by MTT assay; assay type: functional, cell-based
Procedure, shortened: (§1)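 Cells cultured in DMEM or RPMI 1640 with 10% FBS. Seeded at about 2 × 10^3 per well and grown 24 h at 37 °C, 5% CO2. Compounds added at final 0.1–1000 uM for 72 h, 5 wells per concentration. MTT added for 4 h at 37 °C, then lysis overnight. Absorbance read at 570 nm against a 650 nm reference; IC50 calculated.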

[2] = Cytotoxicity against human HepG2 cells after 72 hrs by MTT assay; assay type: functional, cell-based; conditions: HepG2, 72 h; procedure, shortened: as §1
[3] = Cytotoxicity against human A549 cells after 72 hrs by MTT assay; assay type: functional, cell-based; conditions: A549, 72 h; procedure, shortened: as §1
[4] = Cytotoxicity against human MCF7 cells after 72 hrs by MTT assay; assay type: functional, cell-based; conditions: MCF7, 72 h; procedure, shortened: as §1
[5] = Cytotoxicity against human DU145 cells after 72 hrs by MTT assay; assay type: functional, cell-based; conditions: DU-145, 72 h; procedure, shortened: as §1
[6] = Cytotoxicity against human GES-1 cells assessed as reduction in cell viability after 72 hrs by MTT assay; assay type: toxicity, cell-based, GES1; procedure, shortened: as §1
[7] = Antitumor activity against human HepG2 cells xenografted in nude mouse assessed as tumor growth inhibition at 10 mg/kg, ip administered every day for 15 times measured from day 12 to 26; assay type: functional; parameters: scale not given: the % may be the effect or the level left
Procedure, shortened: (§2)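 Female nude mice given 5 × 10^6 HepG-2 cells subcutaneously in the left flank. Randomized, n = 5 per group. Daily i.p. injection for 15 times, with saline as vehicle control. Tumor length and width recorded every other day; volume taken as 1/2·length·width² once tumors reached 130–160 mm3. Result is tumor growth inhibition versus the saline group.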

[8] = Antitumor activity against human HepG2 cells xenografted in nude mouse assessed as tumor growth inhibition at 20 mg/kg, ip administered every day for 15 times measured from day 12 to 26; assay type: functional; parameters: scale not given: the % may be the effect or the level left; procedure, shortened: as §2

Row | Compound | IC50 [1] [µM] | IC50 [2] [µM] | IC50 [3] [µM] | IC50 [4] [µM] | IC50 [5] [µM] | IC50 at 72 h [6] [µM] | Activity [7] [%] | Activity [8] [%]
1 | N#Cc1cnn2c(Nc3cccc(N(CCCl)CCCl)c3)cc(CN3CCC(c4ccccc4)CC3)nc12 | > 100 | > 100 | > 100 | > 100 | > 100 |  |  | 
2 | CN1CCN(Cc2cc(Nc3cccc(N(CCCl)CCCl)c3)n3ncc(C#N)c3n2)CC1 | 15.3 | 17.6 | 19.5 | 41.1 | 50.5 |  |  | 
3 | CCOC(=O)C1CCN(Cc2cc(Nc3cccc(N(CCCl)CCCl)c3)n3ncc(C#N)c3n2)CC1 | > 100 | 88.1 | > 100 | > 100 | > 100 |  |  | 
4 | N#Cc1cnn2c(Nc3ccc(Br)cc3)cc(CN(CCCl)CCCl)nc12 | 49.1 | 37.2 | 61.4 | 28.3 | 33.1 |  |  | 
5 | CC1CCN(Cc2cc(Nc3cccc(N(CCCl)CCCl)c3)n3ncc(C#N)c3n2)CC1 | 25.9 | 33.8 | 35.9 | > 100 | 55.8 |  |  | 
6 | N#Cc1cnn2c(Nc3ccc(F)cc3)cc(CN(CCCl)CCCl)nc12 | > 100 | 64.2 | > 100 | 77.5 | 84.4 |  |  | 
7 | N#Cc1cnn2c(Nc3cccc(N(CCCl)CCCl)c3)cc(CN3CCOCC3)nc12 | 61 | 33.4 | > 100 | > 100 | > 100 |  |  | 
8 | N#Cc1cnn2c(Nc3cc(F)cc(F)c3)cc(CN(CCCl)CCCl)nc12 | > 100 | > 100 | > 100 | 84.4 | > 100 |  |  | 
9 | N#Cc1cnn2c(Nc3ccc(Cl)cc3)cc(CN(CCCl)CCCl)nc12 | 50.6 | 39.3 | 79.5 | 33 | 42.9 |  |  | 
10 | N#Cc1cnn2c(Nc3ccc(C(F)(F)F)cc3)cc(CN(CCCl)CCCl)nc12 | > 100 | 55.5 | > 100 | 33 | 95.1 |  |  | 
11 | N#Cc1cnn2c(Nc3ccc(N(CCCl)CCCl)cc3)cc(CN3CCOCC3)nc12 | 6.71 | 5.51 | 13.6 | 11.3 | 10.7 |  |  | 
12 | N#Cc1cnn2c(Nc3ccccc3Cl)cc(CN(CCCl)CCCl)nc12 | > 100 | > 100 | > 100 | > 100 | > 100 |  |  | 
13 | C#Cc1cccc(Nc2cc(CN(CCCl)CCCl)nc3c(C#N)cnn23)c1 | > 100 | 44.2 | > 100 | 34 | 83.1 |  |  | 
14 | CN1CCN(Cc2cc(Nc3ccc(N(CCCl)CCCl)cc3)n3ncc(C#N)c3n2)CC1 | 7.42 | 2.92 | 8.9 | 12.2 | 23.6 | 8.29 |  | 
15 | N#Cc1cnn2c(Nc3cccc(N(CCCl)CCCl)c3)cc(CN3CCC(N4CCCCC4)CC3)nc12 | 9.36 | 9.07 | 13.2 | 25.1 | 22.4 |  |  | 
16 | Cc1cc(Nc2cc(CN(CCCl)CCCl)nc3c(C#N)cnn23)ccc1F | 77.9 | 39 | 75 | 38 | 76.1 |  |  | 
17 | N#Cc1cnn2c(Nc3ccc(N(CCCl)CCCl)cc3)cc(CN3CCC(CO)CC3)nc12 | 11.5 | 8.54 | 12.8 | 16.2 | 26.8 |  |  | 
18 | N#Cc1cnn2c(Nc3ccc(N(CCCl)CCCl)cc3)cc(CN3CCC(O)CC3)nc12 | 13.7 | 9.11 | 20.6 | 20.4 | 20.9 |  |  | 
19 | COc1cc(Nc2cc(CN(CCCl)CCCl)nc3c(C#N)cnn23)cc(OC)c1 | > 100 | > 100 | > 100 | > 100 | > 100 |  |  | 
20 | CN(C)Cc1cc(Nc2cccc(N(CCCl)CCCl)c2)n2ncc(C#N)c2n1 | 40.8 | 33.6 | 39.8 | 54.6 | 59.3 |  |  | 
21 | N#Cc1cnn2c(Nc3ccc(F)c(C(F)(F)F)c3)cc(CN(CCCl)CCCl)nc12 | > 100 | > 100 | > 100 | 75.1 | > 100 |  |  | 
22 | N#Cc1cnn2c(Nc3cccc(Cl)c3)cc(CN(CCCl)CCCl)nc12 | > 100 | 56.6 | > 100 | 23 | 43.5 |  |  | 

Row | Compound | IC50 [1] [µM] | IC50 [2] [µM] | IC50 [3] [µM] | IC50 [4] [µM] | IC50 [5] [µM] | IC50 at 72 h [6] [µM] | Activity [7] [%] | Activity [8] [%]
23 | CN(C)C1CCN(Cc2cc(Nc3ccc(N(CCCl)CCCl)cc3)n3ncc(C#N)c3n2)CC1 | 7.86 | 4.01 | 5.12 | 12.4 | 7.67 | 11.1 |  | 
24 | CCN1CCN(Cc2cc(Nc3cccc(N(CCCl)CCCl)c3)n3ncc(C#N)c3n2)CC1 | 22.7 | 16.6 | 16.5 | 23.9 | 44.1 |  |  | 
25 | CCN1CCN(Cc2cc(Nc3ccc(N(CCCl)CCCl)cc3)n3ncc(C#N)c3n2)CC1 | 8.4 | 10.7 | 14.8 | 13.8 | 21.7 | 13.5 |  | 
26 | Cc1cc(C)cc(Nc2cc(CN(CCCl)CCCl)nc3c(C#N)cnn23)c1 | > 100 | 59.4 | 97.4 | > 100 | > 100 |  |  | 
27 | CNC(=O)c1cc(Oc2ccc(NC(=O)Nc3ccc(Cl)c(C(F)(F)F)c3)cc2)ccn1 [SORAFENIB] | 27.7 |  | 19.5 |  |  | 10.7 | 47.9 | 54.93
28 | N#Cc1cnn2c(Nc3cccc(N(CCCl)CCCl)c3)cc(CN3CCC(O)CC3)nc12 | 36.7 | 29.7 | 35.8 | 70.4 | > 100 |  |  | 
29 | N#Cc1cnn2c(Nc3ccc(F)c(Cl)c3)cc(CN(CCCl)CCCl)nc12 | > 100 | 89.4 | > 100 | 76.8 | 27.4 |  |  | 
30 | CN(C)C1CCN(Cc2cc(Nc3cccc(N(CCCl)CCCl)c3)n3ncc(C#N)c3n2)CC1 | 15.3 | 9.22 | 12.7 | 25.2 | 27 |  |  | 
31 | N#Cc1cnn2c(Nc3ccc(N(CCCl)CCCl)cc3)cc(CN3CCCC3)nc12 | 9.17 | 5.54 | 9.84 | 12.4 | 27.2 | 13.7 |  | 
32 | CCOC(=O)C1CCN(Cc2cc(Nc3ccc(N(CCCl)CCCl)cc3)n3ncc(C#N)c3n2)CC1 | 74.1 | 74.2 | > 100 | > 100 | > 100 |  |  | 
33 | CCOC(=O)c1ccc(Nc2cc(CN(CCCl)CCCl)nc3c(C#N)cnn23)cc1 | 64.4 | 52.1 | 85.4 | 26.4 | 37.3 |  |  | 
34 | N[C@@H](Cc1ccc(N(CCCl)CCCl)cc1)C(=O)O [MELPHALAN] | > 100 | 18.3 | 43.8 | 40.6 | > 100 |  |  | 
35 | CC1CCN(Cc2cc(Nc3ccc(N(CCCl)CCCl)cc3)n3ncc(C#N)c3n2)CC1 | 19.2 | 23.6 | 18.3 | 82.9 | 43.4 | 17.5 |  | 
36 | N#Cc1cnn2c(Nc3cccc(N(CCCl)CCCl)c3)cc(CN3CCCC3)nc12 | 15.7 | 14.4 | 17.5 | 37.5 | 35.4 |  |  | 
37 | CN(C)Cc1cc(Nc2ccc(N(CCCl)CCCl)cc2)n2ncc(C#N)c2n1 | 8.68 | 3.16 | 6.22 | 6.53 | 18.9 | 11 |  | 
38 | N#Cc1cnn2c(Nc3ccc(N(CCCl)CCCl)cc3)cc(CN3CCC(c4ccccc4)CC3)nc12 | > 100 | > 100 | > 100 | > 100 | > 100 |  |  | 
39 | Cc1cccc(Nc2cc(CN(CCCl)CCCl)nc3c(C#N)cnn23)c1 | 79.9 | 62.1 | > 100 | 25.8 | 35 |  |  | 
40 | N#Cc1cnn2c(Nc3ccccc3Br)cc(CN(CCCl)CCCl)nc12 | > 100 | > 100 | > 100 | > 100 | > 100 |  |  | 
41 | N#Cc1cnn2c(Nc3cccc(F)c3)cc(CN(CCCl)CCCl)nc12 | > 100 | 67.2 | > 100 | > 100 | > 100 |  |  | 
42 | N#Cc1cnn2c(Nc3cccc(N(CCCl)CCCl)c3)cc(CN3CCC(CO)CC3)nc12 | 30.7 | 18.4 | 27.9 | 41.1 | 33.4 |  |  | 
43 | N#Cc1cnn2c(Nc3cccc(Br)c3)cc(CN(CCCl)CCCl)nc12 | > 100 | 49.7 | > 100 | 41 | > 100 |  |  | 
44 | Cc1ccccc1Nc1cc(CN(CCCl)CCCl)nc2c(C#N)cnn12 | > 100 | > 100 | > 100 | 99.2 | > 100 |  |  | 
